Measured values: ChEMBL document CHEMBL3407418, “Fragment-based drug discovery of 2-thiazolidinones as BRD4 inhibitors: 2. Structure-based optimization” (J Med Chem, 2015)

Columns and labels:
[1] = biological target: CYP2C19 (Homo sapiens, UniProt P33261); assay: Inhibition of CYP2C19 in human liver microsomes at 10 uM using mephenytoin substrate preincubated for 5 mins before NADPH addition and measured after 20 mins post NADPH addition; assay type: ADME; settings: probe mephenytoin
In short: (§1)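 Human liver microsomes 0.2 mg/mL, 1 mmol NADPH, 100 mmol phosphate pH 7.4, probe cocktail (10 μM midazolam, 100 μM testosterone, 10 μM dextromethorphan, 20 μM diclofenac, 100 μM phenacetin, 100 μM mephenytoin), test compound 10 μM or PBS; organic solvent <1%. 5 min preincubation at 37 °C, NADPH-generating system start, 20 min reaction; inhibition from metabolite formation relative to PBS.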

[2] = biological target: T1, Cytochrome P450 2C9 (Homo sapiens, UniProt P11712); assay: Inhibition of CYP2C9 in human liver microsomes at 10 uM using diclofenac substrate preincubated for 5 mins before NADPH addition and measured after 20 mins post NADPH addition; assay type: ADME; settings: microsomes, 20 min, 10 µM; in short: as §1
T1 sequence (P11712 whole entry): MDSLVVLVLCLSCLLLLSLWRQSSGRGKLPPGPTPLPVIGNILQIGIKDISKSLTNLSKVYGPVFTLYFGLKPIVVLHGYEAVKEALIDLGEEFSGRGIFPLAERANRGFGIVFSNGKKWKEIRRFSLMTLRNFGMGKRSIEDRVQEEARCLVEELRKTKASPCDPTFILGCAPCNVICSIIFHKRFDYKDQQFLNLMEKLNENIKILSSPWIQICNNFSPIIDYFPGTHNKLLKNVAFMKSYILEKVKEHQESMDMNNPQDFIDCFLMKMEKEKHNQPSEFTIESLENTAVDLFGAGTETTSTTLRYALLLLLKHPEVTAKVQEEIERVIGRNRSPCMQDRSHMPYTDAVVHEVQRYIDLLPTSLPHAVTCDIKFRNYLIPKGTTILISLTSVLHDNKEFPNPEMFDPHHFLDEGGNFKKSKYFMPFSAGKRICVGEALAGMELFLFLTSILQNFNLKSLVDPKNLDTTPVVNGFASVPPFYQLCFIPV

[3] = biological target: Bromodomain-containing protein 4 (Homo sapiens, UniProt O60885); assay: Inhibition of BRD4(1) (unknown origin) incubated for 4 hrs by (+)-JQ1 fluorescent ligand based fluorescence anisotrophy
[4] = biological target: T2, CYP3A4 (Homo sapiens, UniProt P08684); assay: Inhibition of CYP3A4 in human liver microsomes at 10 uM using midazolam substrate preincubated for 5 mins before NADPH addition and measured after 20 mins post NADPH addition; assay type: ADME; settings: probe midazolam; in short: as §1
T2 sequence (P08684 whole entry): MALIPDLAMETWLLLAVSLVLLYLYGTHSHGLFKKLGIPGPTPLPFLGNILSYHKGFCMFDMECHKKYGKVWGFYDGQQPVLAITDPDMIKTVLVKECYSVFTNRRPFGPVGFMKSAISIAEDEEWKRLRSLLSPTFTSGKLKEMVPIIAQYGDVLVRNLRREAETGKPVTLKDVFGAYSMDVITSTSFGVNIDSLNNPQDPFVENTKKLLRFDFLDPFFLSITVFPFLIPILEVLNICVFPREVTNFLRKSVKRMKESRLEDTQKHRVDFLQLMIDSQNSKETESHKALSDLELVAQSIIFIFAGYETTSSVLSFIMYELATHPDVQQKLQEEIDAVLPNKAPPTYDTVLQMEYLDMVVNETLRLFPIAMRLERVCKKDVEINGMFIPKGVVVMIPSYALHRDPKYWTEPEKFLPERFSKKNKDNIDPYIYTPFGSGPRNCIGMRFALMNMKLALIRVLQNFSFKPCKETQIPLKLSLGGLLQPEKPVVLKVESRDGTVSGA

[5] = Growth inhibition of human MM1S cells after 72 hrs by CellTiter-Glo luminescent cell viability assay; settings: MM1.S
[6] = biological target: Cytochrome P450 2D6 (Homo sapiens, UniProt P10635); assay: Time dependent inhibition of CYP2D6 in human liver microsomes at 10 uM using dextromethorphan substrate preincubated for 5 mins before NADPH addition and measured after 20 mins post NADPH addition; assay type: ADME
Chain of Cytochrome P450 2D6 (P10635 whole entry): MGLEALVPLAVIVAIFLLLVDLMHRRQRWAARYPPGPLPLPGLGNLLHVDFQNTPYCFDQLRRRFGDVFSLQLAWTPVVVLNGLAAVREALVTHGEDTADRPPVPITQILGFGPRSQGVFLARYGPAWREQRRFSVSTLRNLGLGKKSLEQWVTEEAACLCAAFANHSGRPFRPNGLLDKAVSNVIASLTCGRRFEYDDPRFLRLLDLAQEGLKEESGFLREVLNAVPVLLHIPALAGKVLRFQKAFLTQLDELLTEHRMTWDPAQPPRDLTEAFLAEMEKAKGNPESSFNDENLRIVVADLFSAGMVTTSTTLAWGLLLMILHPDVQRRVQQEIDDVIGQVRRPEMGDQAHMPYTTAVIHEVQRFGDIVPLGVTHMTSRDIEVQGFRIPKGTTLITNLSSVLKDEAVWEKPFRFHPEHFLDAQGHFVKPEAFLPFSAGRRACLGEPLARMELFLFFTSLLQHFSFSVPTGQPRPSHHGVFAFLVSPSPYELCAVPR

[7] = biological target: T1, Cytochrome P450 2C9; assay: Time dependent inhibition of CYP2C9 in human liver microsomes at 10 uM using diclofenac substrate preincubated for 5 mins before NADPH addition and measured after 20 mins post NADPH addition; assay type: ADME
[8] = biological target: T2, CYP3A4; assay: Inhibition of CYP3A4 in human liver microsomes at 10 uM preincubated for 5 mins before NADPH addition and measured after 20 mins post NADPH addition; assay type: ADME
[9] = Stability in human liver microsomes assessed as clearance at 1 uM pre-incubated for 5 mins followed by NADPH addition and measured after 5 to 30 mins post NADPH addition by LC/MS/MS method; assay type: ADME; settings: read-out: CLH
In short: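 Human liver microsomes (0.5 mg/mL) preincubated with 1 µM compound for 5 min at 37 °C in 0.1 M phosphate pH 7.4 with 1 mmol EDTA and 5 mmol MgCl2. Started with 1 mmol NADPH; sampled at 0, 5, 10 and 30 min. Quenched with equal volume of cold acetonitrile, vortexed, and centrifuged at 10,000 × g.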

[10] = biological target: Cytochrome P450 2C19 (Homo sapiens, UniProt P33261); assay: Time dependent inhibition of CYP2C19 in human liver microsomes at 10 uM using mephenytoin substrate preincubated for 5 mins before NADPH addition and measured after 20 mins post NADPH addition; assay type: ADME
Chain of Cytochrome P450 2C19 (P33261 whole entry): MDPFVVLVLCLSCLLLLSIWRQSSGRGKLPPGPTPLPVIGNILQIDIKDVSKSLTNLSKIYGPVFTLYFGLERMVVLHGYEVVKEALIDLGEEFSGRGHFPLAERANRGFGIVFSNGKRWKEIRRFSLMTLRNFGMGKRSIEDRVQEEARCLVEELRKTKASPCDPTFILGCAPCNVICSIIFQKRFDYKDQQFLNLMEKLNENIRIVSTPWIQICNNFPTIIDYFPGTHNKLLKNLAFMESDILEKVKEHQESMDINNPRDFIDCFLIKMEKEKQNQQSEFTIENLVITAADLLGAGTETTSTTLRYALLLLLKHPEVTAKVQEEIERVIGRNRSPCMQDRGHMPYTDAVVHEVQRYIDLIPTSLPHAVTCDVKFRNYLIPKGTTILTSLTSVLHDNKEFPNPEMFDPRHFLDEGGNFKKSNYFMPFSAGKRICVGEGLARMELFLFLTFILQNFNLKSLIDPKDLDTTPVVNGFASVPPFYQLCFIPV

[11] = biological target: T3, CYP1A2 (Homo sapiens, UniProt P05177); assay: Inhibition of CYP1A2 in human liver microsomes at 10 uM using phenacetin substrate preincubated for 5 mins before NADPH addition and measured after 20 mins post NADPH addition; assay type: ADME; settings: probe phenacetin; in short: as §1
T3 sequence (P05177 whole entry): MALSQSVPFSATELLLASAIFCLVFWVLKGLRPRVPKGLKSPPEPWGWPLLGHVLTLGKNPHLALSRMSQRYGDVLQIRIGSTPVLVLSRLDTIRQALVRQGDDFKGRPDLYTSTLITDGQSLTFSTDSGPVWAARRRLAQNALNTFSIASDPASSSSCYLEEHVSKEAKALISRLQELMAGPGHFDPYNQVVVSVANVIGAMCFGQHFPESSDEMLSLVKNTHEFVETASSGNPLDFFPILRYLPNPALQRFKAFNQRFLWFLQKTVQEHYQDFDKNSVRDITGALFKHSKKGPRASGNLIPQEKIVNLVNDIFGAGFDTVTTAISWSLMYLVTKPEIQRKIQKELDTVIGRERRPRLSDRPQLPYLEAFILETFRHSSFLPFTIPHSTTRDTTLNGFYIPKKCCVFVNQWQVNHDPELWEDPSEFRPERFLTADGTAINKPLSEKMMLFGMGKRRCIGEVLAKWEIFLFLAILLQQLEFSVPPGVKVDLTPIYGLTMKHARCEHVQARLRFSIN

[12] = test system: HT-29; assay: Growth inhibition of human HT-29 cells after 72 hrs by SRB assay; assay type: functional, cell-based; settings: HT-29, 72 h
In short: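 HT-29 cells are grown in McCoy's 5A with 10% FBS at 37 °C, 5% CO2. DMSO stocks (0.01 mol/L) are diluted in normal saline just before use. Cells are treated in triplicate with gradient concentrations for 72 h at 37 °C.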

[13] = biological target: T4, Cytochrome P450 1A2 (Homo sapiens, UniProt P05177); assay: Time dependent inhibition of CYP1A2 in human liver microsomes at 10 uM using phenacetin substrate preincubated for 5 mins before NADPH addition and measured after 20 mins post NADPH addition; assay type: ADME
T4 sequence (P05177 whole entry): T3 sequence (P05177 whole entry)

[14] = biological target: CYP2D6 (Homo sapiens, UniProt P10635); assay: Inhibition of CYP2D6 in human liver microsomes at 10 uM using dextromethorphan substrate preincubated for 5 mins before NADPH addition and measured after 20 mins post NADPH addition; assay type: ADME; settings: liver microsomes, probe dextromethorphan; in short: as §1
Chain of CYP2D6 (P10635 whole entry): as the sequence (P10635 whole entry) above

[15] = biological target: Cytochrome P450 3A4 (Homo sapiens, UniProt P08684); assay: Time dependent inhibition of CYP3A4 in human liver microsomes at 10 uM using midazolam substrate preincubated for 5 mins before NADPH addition and measured after 20 mins post NADPH addition; assay type: ADME
Chain of Cytochrome P450 3A4 (P08684 whole entry): as the sequence (P08684 whole entry) above

[16] = test system: MV4-11; assay: Growth inhibition of human MV4-11 cells after 72 hrs by CellTiter-Glo luminescent cell viability assay; settings: MV4-11, 72 h

Chain of CYP2C19 (P33261 whole entry): as the sequence (P33261 whole entry) above

In the case of CNc1cc(-c2csc(=O)[nH]2)cc(S(=O)(=O)NC2CCCC2)c1C, the inhibition at 20 min, 10 µM [1] is reported as 17%, the “inhibition (INH)” value [2] is reported as “Not Active” and the IC50 [3] is reported as 250 nM. For the same molecule, the inhibition at 20 min, 10 µM [4] was 41%, the IC50 [5] was 505 nM and the TDI [6] was “Not Active”. The TDI [7] was “Not Active”, the inhibition at 20 min, 10 µM [8] was 47% and the microsomal CLint at 1 µM [9] was 174 µL/min/mg. The TDI [10] was “Not Active”, the inhibition at 20 min, 10 µM [11] was 37% and the IC50 [12] was 850 nM. For the same molecule, the TDI [13] was “Not Active”, the inhibition at 20 min, 10 µM [14] was 36% and the TDI [15] was “Not Active”. It also gave an IC50 [16] of 198 nM.
